Results taken from ChEMBL document CHEMBL1144182, “Antimicrobial and cytotoxic arylazoenamines. Part III: antiviral activity of selected classes of arylazoenamines” (Bioorg Med Chem, 2008).
Calls of active or inactive are those of the source. The rule behind the calls is not given here.

Experiments:
[1] = test system: Coxsackievirus B2; experiment: Antiviral activity against CVB2 infected in Vero76 cells assessed as reduction in virus plaque formation after 4 days by MTT assay; format: functional, organism-based; conditions: Enterovirus B, Vero 76, 96 h
[2] = test system: Vesicular stomatitis virus; experiment: Antiviral activity against VSV infected in Vero76 cells assessed as reduction in virus plaque formation after 4 days by MTT assay; format: functional, organism-based; conditions: Vero 76
[3] = test system: Poliovirus 1; experiment: Antiviral activity against Sb1 virus infected in Vero76 cells assessed as reduction in virus plaque formation after 4 days by MTT assay; format: functional, organism-based; conditions: Enterovirus C, Sabin, Vero 76, 96 h
[4] = test system: Yellow fever virus; experiment: Antiviral activity against YFV infected in BHK21 cells assessed as protection against virus-induced cytopathogenicity after 4 days by MTT assay; format: functional, organism-based; conditions: BHK-21, 96 h
Outline: (§1)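 MDBK (BVDV) or BHK-21 (YFV) cells were seeded at 3 × 10^4 or 5 × 10^4 cells/well respectively and grown overnight to confluent monolayers at 37 °C in 5% CO2. Monolayers were infected at m.o.i. 0.01 in serum-free medium. After 1 h, MEM Earle's with 1% FCS was added, with or without serial compound dilutions. After 3–4 days at 37 °C, viability was read by MTT. EC50 was taken as 50% protection from virus-induced cytopathogenicity.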

[5] = Cytotoxicity against mock-infected african green monkey Vero76 cells assessed as reduction in cell viability after 96 hrs by MTT assay; format: cell-based, Vero; conditions: chlorocebus sabaeus
[6] = Cytotoxicity against mock-infected human MT4 cells assessed as reduction in cell viability after 96 hrs by MTT assay; format: cell-based
Outline: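 Exponentially growing MT-4 cells seeded at 1 × 10^5 cells/mL in RPMI-1640 with 10% FCS, penicillin and streptomycin, with or without serial compound dilutions. Incubated at 37 °C, 5% CO2; viability read by MTT after 96 h. CC50 is the concentration reducing mock-infected cell viability by 50%.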

[7] = test system: Vaccinia virus; experiment: Antiviral activity against VV infected in Vero76 cells assessed as reduction in virus plaque formation after 4 days by MTT assay; format: functional, organism-based; conditions: Orthopoxvirus vaccinia; Vero 76
[8] = test system: Bovine viral diarrhea virus 1; experiment: Antiviral activity against BVDV infected in MDBK cells assessed as protection against virus-induced cytopathogenicity after 4 days by MTT assay; format: functional, organism-based; conditions: Bovine viral diarrhea virus isolates and strains, 96 h; outline: as §1
[9] = Cytotoxicity against mock-infected MDBK cells assessed as reduction in cell viability after 96 hrs by MTT assay; format: cell-based, Bos taurus; conditions: cattle
Outline: (§2)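 Cytotoxicity run in parallel with the antiviral assays. MDBK seeded at 6 × 10^5 and BHK at 1 × 10^6 cells/mL in maintenance medium with or without serial compound dilutions. Incubated 48–96 h at 37 °C, 5% CO2, then viability read by MTT. CC50 is the concentration reducing mock-infected cell viability by 50%.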

[10] = Cytotoxicity against mock-infected BHK cells assessed as reduction in cell viability after 96 hrs by MTT assay; format: cell-based, Mesocricetus auratus; conditions: hamster; outline: as §2
[11] = test system: Human immunodeficiency virus 1; experiment: Antiviral activity against HIV1 infected in MT4 cells assessed as virus-induced cytopathogenicity after 4 days; format: functional, organism-based
[12] = test system: Respiratory syncytial virus; experiment: Antiviral activity against RSV infected in Vero76 cells assessed as reduction in virus plaque formation after 4 days by MTT assay; format: functional, organism-based; conditions: human respiratory syncytial virus, Vero 76, 96 h

SMILES | EC50 [1] [µM] | Activity [2] | EC50 [3] [µM] | EC50 [4] [µM] | CC50 at 96 h [5] [µM] | CC50 at 96 h [6] [µM] | Activity [7] | EC50 [8] [µM] | CC50 at 96 h [9] [µM] | CC50 at 96 h [10] [µM] | Activity [11] | EC50 [12] [µM]
CN1CCC/C1=C\N=N\c1cccc(Br)c1 | 16 | inactive | > 80 | 7 | 80 | 55 | inactive | 9 | 52 | 41 | inactive | > 80
CN1C=C(/N=N/c2c(F)c(F)c(F)c(F)c2F)CCC1 | > 100 | inactive | > 100 | > 100 | > 100 | > 100 | inactive | > 100 | > 100 | > 100 | inactive | > 100
CN1C=C(/N=N/c2cccc(C(F)(F)F)c2)CCC1 | > 100 | inactive | > 100 | > 100 | > 100 | > 100 | inactive | 90 | > 100 | > 100 | inactive | > 100
C(=C\N1CCCCC1)/N=N/c1ccccc1 | 7 | inactive | > 15 | 23 | 15 | 2 | inactive | > 7 | 7 | 67 | inactive | > 15
CN1CCC/C1=C\N=N\c1cccc(C(F)(F)F)c1 | > 100 | inactive | > 100 | > 50 | > 100 | 49 | inactive | 21 | 90 | 50 | inactive | > 100
Clc1ccc2c(/N=N/C3=C4CCCCN4CCC3)ccnc2c1 | 51 | inactive | > 85 | > 48 | 85 | 15 | inactive | 5 | 40 | 48 | inactive | > 85
CN1C=C(/N=N/c2cccc(Cl)c2)CCC1 | 34 | inactive | > 75 | > 85 | 75 | > 100 | inactive | 12 | 87 | 85 | inactive | 40
CN1C=C(/N=N/c2ccc(F)cc2)CCC1 | 53 | inactive | > 77 | > 90 | 77 | ≥ 100 | inactive | > 48 | 48 | 90 | inactive | 30
Clc1cccc(N2CCN(/C=C/N=N/c3ccccc3)CC2)c1 | > 11 | inactive | > 11 | 10 | 11 | 19 | inactive | > 7 | 7 | 47 | inactive | 5
CN1C=C(/N=N/c2ccc(F)c(C(F)(F)F)c2)CCC1 | 35 | inactive | > 70 | > 80 | 70 | > 100 | inactive | > 100 | > 100 | 80 | inactive | > 70
c1ccc2c(/N=N\C3=C4CCCCN4CCC3)cccc2c1 | > 90 | inactive | > 90 | > 20 | 90 | 12 | inactive | 6 | > 100 | 20 | inactive | > 90
CN1/C(=C\N=N\c2ccc(Cl)cc2)C(C)(C)c2ccccc21 | > 100 | inactive | > 100 | > 21 | > 100 | 55 | inactive | > 72 | 72 | 21 | inactive | > 100
C(=C\N1CCN(c2ccccn2)CC1)/N=N/c1ccccc1 | 6 | inactive | > 22 | > 75 | 22 | 19 | inactive | > 100 | ≥ 100 | 75 | inactive | 7
Clc1cccc(/N=N\C2=C3CCCCN3CCC2)c1 | 22 | inactive | > 60 | > 46 | 60 | 16 | inactive | > 20 | 20 | 46 | inactive | 18
CN1CCC/C1=C\N=N\c1c(F)c(F)c(F)c(F)c1F | > 100 | inactive | > 100 | > 100 | > 100 | 8 | inactive | > 100 | > 100 | > 100 | inactive | 75
CN1C=C(/N=N/c2cccc([N+](=O)[O-])c2)CCC1 | > 100 | inactive | > 100 | > 95 | > 100 | > 100 | inactive | 0.8 | > 100 | 95 | inactive | > 100
FC(F)(F)c1cccc(/N=N\C2=C3CCCCN3CCC2)c1 | 21 | inactive | > 100 | > 40 | > 100 | 4 | inactive | > 8 | 8 | 40 | inactive | > 100
O=[N+]([O-])c1ccc(N2CCN(/C=C/N=N/c3ccccc3)CC2)cc1 | 14 | inactive | > 45 | 12 | 45 | 41 | inactive | > 20 | 20 | 48 | inactive | 13
Cc1ccc(/N=N/C2=CN(C)CCC2)cc1 | > 71 | inactive | 25 | > 100 | 71 | > 100 | inactive | > 100 | > 100 | > 100 | inactive | > 71
CN1CCC/C1=C\N=N\c1ccccc1 | 19 | inactive | > 82 | > 100 | 82 | > 100 | inactive | 10 | > 100 | > 100 | inactive | 20
Brc1cccc(/N=N\C2=C3CCCCN3CCC2)c1 | 18 | inactive | > 100 | > 49 | > 100 | 9 | inactive | > 10 | 10 | 49 | inactive | > 100
